Casp6 inh: caspase-6 (human) enzyme inhibition; 350,000 tested, 0.53% active; P55212; purified caspase-6, Z-VEID-R110 cleavage fluorescence; inhibition, % at 12.5 µM; AID 686996;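 active means mean inhibition across replicates at least about 35%, with every replicate also reaching that limit, limit read from the data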
LEDGF integ inh: blocks HIV-1 LEDGF/p75-dependent DNA integration; inhibition, % at 3.7 µM; AID 743269; TR-FRET IN-LEDGF/p75 DNA integration, Eu/Cy5; 370,000 tested, 0.64% active;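 active means inhibition above the screen-wide mean plus 3 SD, cut at about 13% in these data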;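 further: signal is the Cy5 over europium emission ratio at 671 and 618 nm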
MBD2 DNA inh: blocks human MBD2 binding to methylated DNA; inhibition, % at 4.4 µM; TR-FRET, MBD2 binding to methylated oligonucleotide; AID 686964; Q9UBB5; 370,000 tested, 0.31% active; in the data active means inhibition above about 13%
Target sequence (Q9UBB5 whole entry, looked up): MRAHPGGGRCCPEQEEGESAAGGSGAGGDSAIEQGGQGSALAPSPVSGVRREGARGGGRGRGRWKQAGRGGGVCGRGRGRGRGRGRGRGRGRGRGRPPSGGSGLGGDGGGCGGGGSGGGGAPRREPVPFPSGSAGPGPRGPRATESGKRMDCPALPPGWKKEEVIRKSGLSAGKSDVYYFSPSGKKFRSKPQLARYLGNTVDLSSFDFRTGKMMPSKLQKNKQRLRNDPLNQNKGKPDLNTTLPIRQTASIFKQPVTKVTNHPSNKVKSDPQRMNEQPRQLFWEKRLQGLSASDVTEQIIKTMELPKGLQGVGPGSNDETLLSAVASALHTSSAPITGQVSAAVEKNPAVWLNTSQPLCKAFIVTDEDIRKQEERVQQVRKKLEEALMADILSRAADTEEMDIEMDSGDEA
NSD2 inh: blocks human histone methyltransferase NSD2. O96028. NSD2 peptide methylation, AlphaScreen, 120 min. inhibition, % at 12.5 µM. 310,000 tested, 0.54% active. AID 743445; in the data active means inhibition above about 50%
TDP2 inh: TDP2 (human) inhibition, absorbance primary screen | O95551 | recombinant TDP2, T5PNP hydrolysis, p-nitrophenol absorbance 415 nm | inhibition, % at 12.8 µM | 370,000 tested, 0.34% active;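 active means inhibition above the mean of all tested compounds plus 3 SD, set per campaign, cut at about 25% in these data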
Target sequence (O95551 whole entry, looked up): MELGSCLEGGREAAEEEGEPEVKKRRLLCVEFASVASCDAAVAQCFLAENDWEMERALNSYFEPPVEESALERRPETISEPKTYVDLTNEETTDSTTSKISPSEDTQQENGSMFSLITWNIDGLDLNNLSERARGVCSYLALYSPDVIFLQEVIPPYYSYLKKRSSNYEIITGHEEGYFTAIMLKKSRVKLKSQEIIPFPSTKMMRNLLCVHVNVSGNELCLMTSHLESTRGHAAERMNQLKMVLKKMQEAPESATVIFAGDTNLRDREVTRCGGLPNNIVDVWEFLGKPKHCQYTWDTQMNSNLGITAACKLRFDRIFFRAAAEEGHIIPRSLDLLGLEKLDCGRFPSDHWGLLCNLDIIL
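Test system: Human TDP2 enzyme | Reagent: 5 mM T5PNP | Compound dosing: 12.8 µM single point, 1% DMSO | Incubation: Enzyme reaction with compound for 2 h at 37 °C | Technique: p-Nitrophenol epi absorbance | Read-out: % inhibition relative to enzyme-containing and enzyme-free wells | Benchmarks: High control without enzyme, low control DMSO plus TDP2 | Replicates: Singlicate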
UHRF1 binding: UHRF1 methyl-DNA binding inhibition; AID 687016; inhibition, % at 4.4 µM; Q96T88; 370,000 tested, 0.75% active; UHRF1 binding to methylated oligo, TR-FRET; in the data active means inhibition above about 21%;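 further: UHRF1 SRA domain binding a hemimethylated CpG hairpin DNA probe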
AlphaScreen art: interferes with AlphaScreen signal, flagging NSD2 false positives; 1,500 tested, 9.4% active; AC35, µM (doses to about 10 µM); shares compounds with NSD2 inh; AlphaScreen artifact counterscreen, preloaded methylated H4 peptide; call rule not given here
Large screens that a line does not name were inactive (follow-up assays come after a bar, where shown). Hits are enriched below; roughly 1.8% of the tested compounds scored in any of these assays.

COc1cc(CN2CC3(CCN(C(=O)c4cccnc4)CC3)c3c([nH]c4cc(OC)ccc34)[C@@H]2CO)cc(OC)c1	none (no result: LEDGF integ inh, MBD2 DNA inh, NSD2 inh, TDP2 inh, UHRF1 binding)
C[C@@H]1CN([C@H](C)CO)C(=O)c2cc(NC(=O)Nc3ccccc3)ccc2O[C@@H]1CN(C)Cc1ccc(-c2ccccc2)cc1	none (no result: LEDGF integ inh, MBD2 DNA inh, NSD2 inh, TDP2 inh, UHRF1 binding)
Cc1ccc(Cn2cc(CN3CC(N4CCN(Cc5ccccc5F)CC4)CS3(=O)=O)nn2)cc1 (stereo not drawn)	none (no result: NSD2 inh)
COCCNC(=O)Cc1c(C)c2c(cc(C)c3c(C)coc32)oc1=O	NSD2 inh 51 | AlphaScreen art inactive
COc1ccccc1NC(=O)c1ccc(NC(=O)C2COc3ccccc3O2)cc1 (stereo not drawn)	NSD2 inh 76 | AlphaScreen art inactive
CN1CCC(=NNC(=O)c2cn(-c3ccccc3)nc2-c2ccccc2)CC1	NSD2 inh 53 | AlphaScreen art inactive
Cc1ccc2nc(-c3ccc(O)c(O)c3)cn2c1	Casp6 inh 38, LEDGF integ inh 23, NSD2 inh 55 | AlphaScreen art inactive
CCN(CC)CCCN1C=C2C(=O)C(C)(OC(=O)CCC(=O)OC)C(=O)C=C2C=C1C1CC1 (stereo not drawn)	none (no result: NSD2 inh)
Cc1cc(=O)[nH]c(SCC(=O)NCc2ccc3c(c2)OCO3)n1	none
CCC(=O)N1[C@@H](CO)[C@@H](c2ccc(-c3ccc(F)cc3)cc2)C12CN(C(C)=O)C2	none (no result: LEDGF integ inh, MBD2 DNA inh, NSD2 inh, TDP2 inh, UHRF1 binding)
Cc1noc(C)c1S(=O)(=O)N(C)C[C@H]1OCCCC[C@H](C)Oc2ccc(NS(=O)(=O)c3cccs3)cc2C(=O)N([C@@H](C)CO)C[C@@H]1C	none (no result: LEDGF integ inh, MBD2 DNA inh, NSD2 inh, TDP2 inh, UHRF1 binding)
CC(=O)C1=C(O)C(=O)N(Cc2cccnc2)C1c1ccc(O)cc1 (stereo not drawn)	none
COC(=O)c1nn(C)c(=O)[nH]c1=O	NSD2 inh 51 | AlphaScreen art inactive
CCC(=O)Nc1ccc2c(c1)C(=O)N(C)C[C@@H](OC)[C@@H](C)CN(Cc1ccccc1C(=O)O)[C@@H](C)CO2	none (no result: LEDGF integ inh, MBD2 DNA inh, NSD2 inh, TDP2 inh, UHRF1 binding)
O=C1CCC(=O)N1OCCCOc1ccc2c(c1)CCC2	none (no result: Casp6 inh)
COc1ccc2c(c1)c1nc3ccccc3nc1n2CCn1c(=O)oc2ccccc21	NSD2 inh 58 (no result: Casp6 inh) | AlphaScreen art inactive
C[C@@H]1CN([C@H](C)CO)S(=O)(=O)c2ccc(C3=CCCCC3)cc2O[C@@H]1CN(C)C(=O)Nc1ccc2c(c1)OCO2	none (no result: LEDGF integ inh, MBD2 DNA inh, NSD2 inh, TDP2 inh, UHRF1 binding)
Cc1cccc(N2CCN(S(=O)(=O)c3c(C)nc4scc(C)n4c3=O)CC2C)c1 (stereo not drawn)	NSD2 inh 105 | AlphaScreen art inactive
C[C@H]1CN([C@@H](C)CO)C(=O)c2cccc(NS(=O)(=O)c3cn(C)cn3)c2O[C@H]1CN(C)S(=O)(=O)c1cccs1	none (no result: LEDGF integ inh, MBD2 DNA inh, NSD2 inh, TDP2 inh, UHRF1 binding)
Cn1nc(C#N)c(=O)[nH]c1=O	none
COCCN(C(=O)COC(=O)/C=C/c1ccc(C)o1)c1c(N)n(Cc2ccccc2)c(=O)[nH]c1=O	none
CCN1CCN(Cc2nc(N)nc(Nc3ccc(C)c(C)c3)n2)CC1	NSD2 inh 95 (no result: Casp6 inh) | AlphaScreen art inactive
O=Nc1ccc(O)c2ncccc12	NSD2 inh 64 | AlphaScreen art inactive
CO[C@H]1CN(C)C(=O)c2cc(NC(=O)C3CCOCC3)ccc2OC[C@H](C)N(C(C)=O)C[C@@H]1C	none (no result: LEDGF integ inh, MBD2 DNA inh, NSD2 inh, TDP2 inh, UHRF1 binding)
COc1cccc2c1C(=N)c1c(O)c3c(c(O)c1C2=O)CC(O)(C(C)=O)CC3OC1CC(N)C(O)C(C)O1 (stereo not drawn)	NSD2 inh 56 (no result: Casp6 inh, LEDGF integ inh, MBD2 DNA inh, TDP2 inh, UHRF1 binding) | AlphaScreen art 8.5µM
CCOc1ccc(NC(=O)CN(C)C(=O)c2csc3c2CCCC3)cc1OCC	none
O=C1CCCC(O)=C1N=Nc1cccc(C(=O)O)c1	Casp6 inh 37, NSD2 inh 69, UHRF1 binding 21 | AlphaScreen art inactive
CNCCCOc1ccc2c(c1)CCC2	NSD2 inh 61 | AlphaScreen art inactive
COCCn1c(C)cc(C(=O)COC(=O)c2cccc(O)c2)c1C	none (no result: NSD2 inh)
Cc1nc2scc(C)n2c(=O)c1S(=O)(=O)N1CCN(c2ccccc2)CC1	none
C[C@]12CCC(=O)C=C1CC[C@@H]1[C@@H]2CC[C@@]2(C)[C@H]1CC[C@]2(O)C(=O)CO	none (no result: NSD2 inh)
Cc1cc(Oc2ccc([N+](=O)[O-])cc2)nc(N2CCOCC2)n1	none
CCCCC(=O)OCc1cn(-c2ccc(Cl)cc2)nn1	NSD2 inh 121 (no result: Casp6 inh) | AlphaScreen art inactive
O=S(=O)(O)c1cccc2c(N=Nc3ccc(O)c4ncccc34)cccc12	NSD2 inh 66 (no result: LEDGF integ inh, MBD2 DNA inh, TDP2 inh, UHRF1 binding) | AlphaScreen art inactive
C[C@H]1CN([C@@H](C)CO)C(=O)c2cccc(NC(=O)CCCCCC(=O)Nc3ccccc3N)c2O[C@@H]1CN(C)C	none (no result: LEDGF integ inh, MBD2 DNA inh, NSD2 inh, TDP2 inh, UHRF1 binding)
CC(C)CC(=O)N1CCC(O)(CS(=O)(=O)Cc2ccccc2Cl)CC1	NSD2 inh 103 (no result: Casp6 inh) | AlphaScreen art inactive
CCN(CC)CCNC(=O)CN1C(=O)COc2ccc(S(=O)(=O)N3CCOCC3)cc21	NSD2 inh 81 | AlphaScreen art inactive
Cc1ccccc1NC(=O)CN1CCC(C(=O)c2ccc3c(c2)OCCO3)CC1	NSD2 inh 56 | AlphaScreen art inactive
CC(=O)C1=C(O)C(=O)N(Cc2cccnc2)C1c1ccccc1 (stereo not drawn)	NSD2 inh 131 (no result: Casp6 inh) | AlphaScreen art inactive
COc1ccc(C(=O)c2nccc3cc(OC)c(OC)cc23)cc1OC	NSD2 inh 90 (no result: Casp6 inh, LEDGF integ inh, MBD2 DNA inh, TDP2 inh, UHRF1 binding) | AlphaScreen art inactive
CCN1CCC(CNCc2cn(-c3ccc(OC)cc3)nc2-c2ccccc2Cl)C1 (stereo not drawn)	NSD2 inh 75 | AlphaScreen art inactive
CN(c1ccccc1)c1ncnc2c1ncn2C	NSD2 inh 122 | AlphaScreen art inactive
CCOC(=O)c1c(C)oc2c1c(C=NCCC(=O)O)c(O)c1ccccc12	NSD2 inh 164 | AlphaScreen art inactive
Cc1ccccc1CS(=O)(=O)CC(O)CN1CCCC1=O (stereo not drawn)	NSD2 inh 129 | AlphaScreen art inactive
COCCNC(=O)c1ccc(CN2CCc3ccccc3C2)cc1	NSD2 inh 56 | AlphaScreen art inactive
Cc1ccc(Cn2c(SCC(=O)NCC3CCCO3)nc3c2c(=O)n(C)c(=O)n3C)cc1 (stereo not drawn)	NSD2 inh 51 | AlphaScreen art inactive
CC(C)C(C(=O)Nc1ccc2c(c1)OCO2)N1C(=O)c2ccccc2C1=O (stereo not drawn)	none (no result: Casp6 inh)
Nc1ncnc(NCc2ccccc2)c1[N+](=O)[O-]	NSD2 inh 53 | AlphaScreen art inactive
CCN1[C@@H]2c3ccc(-c4ccccc4F)c(=O)n3C[C@H]1[C@H](CO)[C@H]2C(=O)N1CCCCC1	none (no result: LEDGF integ inh, MBD2 DNA inh, NSD2 inh, TDP2 inh, UHRF1 binding)
CCC(=O)N1[C@@H]2CN(C(=O)c3cccc(OC)c3)c3ccccc3[C@@H]2[C@@H]1CO	none (no result: LEDGF integ inh, MBD2 DNA inh, NSD2 inh, TDP2 inh, UHRF1 binding)
COc1ccccc1NC(=O)c1ccc(-n2cccn2)nc1	NSD2 inh 118 (no result: Casp6 inh) | AlphaScreen art inactive
COc1ccccc1OCCOc1ccc(/C=C2\C(=N)N3N=C(S(C)(=O)=O)SC3=NC2=O)cc1	NSD2 inh 71 | AlphaScreen art inactive
O=C(CC1CC1)Nc1ccc2c(c1)[C@@H]1C[C@@H](CC(=O)N3CCc4ccccc4C3)O[C@@H](CO)[C@@H]1O2	none (no result: LEDGF integ inh, MBD2 DNA inh, NSD2 inh, TDP2 inh, UHRF1 binding)
CC(=O)c1ccc(Sc2ccccc2N)c([N+](=O)[O-])c1	none
